Laboratory results reported in PubChem BioAssay AID2560 (University of Pittsburgh Molecular Library Screening Center, 2010).
This is one part of the list. Activity calls are given as the source filed them.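 The calls were made as follows: active = inhibition of at least 50% in both of the two screening runs; inconclusive = at least 50% in one run, below 50% in the other; inactive = inhibition below 50% in both runs.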

tested on: hexokinase 1 (Trypanosoma brucei); experiment: T. brucei hexokinase 1 inhibition, single-dose recheck – biochemical, DPI cherry-picked primary actives, confirmation (AID 2560); conditions: recombinant TbHK1, G6PDH-coupled NADH A340 absorbance; at 10 µM; stronger effect = higher value;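 also: 0% and 100% set by the maximum and minimum signal control wells on each plate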
Procedure, shortened: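 Assay system: T. brucei hexokinase 1, G6PDH-coupled / Medium: Mg2+, NAD+ and G6PDH coupling mix / Reagent: glucose 0.5 mM plus ATP 0.35 mM / Dosing: one dose, 10 µM / Schedule: enzyme reaction 2 h at room temperature / Technique: NADH absorbance at 340 nm after 50 mM EDTA stop / Replication: duplicate measurements per compound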

inhibition, inactive:
COc1cccc(/C=N/Nc2ncc(C(F)(F)F)cc2Cl)c1O -10.9%
O=C(CN1C(=O)C2C3C=CC(C3)C2C1=O)NCCc1ccccc1Cl (centres undefined) -0.0219%
CC1(C)CC(=O)C=C(NCCCNC2CCCCC2)C1 2.17%
COC(=O)C1CCN(CC(N)=O)CC1 5.76%
